The values that follow come from ChEMBL document CHEMBL1158990, “New cytotoxic lupane lactones from Kokoona ochracea” (1991).

What all share (format): functional
Assay [1] in a line: Cytotoxicity against human UISO-MEL2 cells after 72 hrs. As to conditions: UISO-MEL2, 72 h, read-out: ED50 (the source's name). An outline of the steps:
(§1)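 In vitro growth-inhibition assay with a 72 h compound exposure. ED50 in µg/ml is the concentration that inhibits cell growth by 50%.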

The next assay concerns HT-1080. In words: Cytotoxicity against human HT1080 cells after 72 hrs. The note with it: HT-1080, 72 h, read-out: ED50 (the source's name). The procedure, abridged:
as §1

The nature of assay [2]: Cytotoxicity against human KBV1 cells after 72 hrs. As to conditions: KB-V1, 72 h, read-out: ED50 (the source's name).
The nature of assay [3]: Cytotoxicity against human UISO-LUC1 cells after 72 hrs. As to conditions: UISO-LUC1, 72 h, read-out: ED50 (the source's name). The procedure, abridged:
as §1

A short description of assay [4]: Cytotoxicity against human UISO-COL2 cells after 72 hrs. As to conditions: UISO-COL2, 72 h, read-out: ED50 (the source's name). The procedure, abridged:
as §1

A short description of assay [5]: Cytotoxicity against human UISO-BCA1 cells after 72 hrs. As to conditions: UISO-BCA1, 72 h, read-out: ED50 (the source's name). The procedure, abridged: as §1
Assay [6] can be described thus: Cytotoxicity against human KB3 cells after 72 hrs. The note with it: KB3, 72 h, read-out: ED50 (the source's name). An outline of the steps: as §1
The next assay concerns P388. The assay is described as follows: Cytotoxicity against mouse P388 cells after 48 hrs. The note with it: P388, 48 h, read-out: ED50 (the source's name). An outline of the steps:
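Cultured murine P-388 leukemia cells were treated with compound for 48 h. The read-out is cell growth inhibition, and ED50 in µg/ml is the concentration producing 50% inhibition.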

Each structure is given as a SMILES string. ≈ marks a conversion by molar mass, not a printed value.

Turning to `CC1(C)C(=O)CC[C@]2(C)[C@H]3CC[C@H]4[C@@H]5[C@H]6[C@@H](C[C@]5(C)CC[C@@]4(C)[C@]3(C)CC[C@@H]12)OC(=O)[C@@]61CO1`, the EC50 (in assay [1]; in the assay with HT-1080; in assay [2]; in assay [3]; in assay [4]; in assay [5]) was over 20 µg/mL in each case. In addition, the EC50 came out at 5.2 µg/mL (≈ 11.1 µM) in assay [6] and 7.8 µg/mL (≈ 16.6 µM) with P388.
Regarding `C=C1C(=O)O[C@@H]2C[C@]3(C)CC[C@]4(C)[C@H](CC[C@@H]5[C@@]6(C)CCC(=O)C(C)(C)[C@@H]6CC[C@]54C)[C@H]3[C@H]12` [OCHRACEOLIDE A], the EC50 in assay [1] was 8.3 µg/mL (≈ 18.3 µM); in the assay with HT-1080, 9.6 µg/mL (≈ 21.2 µM); in assay [2] it was over 20 µg/mL; in assay [3], 12 µg/mL (≈ 26.5 µM); in assay [4], 6.8 µg/mL (≈ 15 µM); in assay [5], 10 µg/mL (≈ 22.1 µM). For the same molecule, the figures for the EC50 (in assay [6]; in the assay on P388) were 2.7 µg/mL (≈ 5.96 µM) and 0.26 µg/mL (≈ 0.574 µM), respectively.
In the case of `C=C1C(=O)O[C@@H]2C[C@]3(C)CC[C@]4(C)[C@@H](CC[C@@H]5[C@@]6(C)CCC(=O)C(C)(C)[C@@H]6C(=O)C[C@]54C)[C@@H]3[C@H]12` [OCHRACEOLIDE C], the EC50 in assay [1] is 8.3 µg/mL (≈ 17.8 µM); in the assay on HT-1080, 8.6 µg/mL (≈ 18.4 µM); in assay [2], over 20 µg/mL; in assay [3] it was 12 µg/mL (≈ 25.7 µM); in assay [4] it was 9.2 µg/mL (≈ 19.7 µM); in assay [5], 4.5 µg/mL (≈ 9.64 µM). Also, the EC50 amounted to 5.5 µg/mL (≈ 11.8 µM) in assay [6] and 0.53 µg/mL (≈ 1.14 µM) with P388.
